Results: the array DNA melting data of Ke et al. (doi:10.1101/2024.01.08.574731)

What was measured:
[1] = folding enthalpy; higher = less favourable; fluorescence melt of hairpins on a sequencing array, two-state fit; conditions: sodium 0.088 M
In short: (§1)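 Folding enthalpy and melting temperature were estimated with bootstrapped two-state fits and combined across four replicates by inverse-variance weighting, with fitted temperatures raised by 9.35 °C to match UV melts. The data were Cy3 fluorescence of library hairpins, with annealed Cy3 and quencher oligos, on a sequenced MiSeq flow cell in 50 mM Na-HEPES pH 8.0, 25 mM NaCl, imaged in 2.5 °C steps up to 60 °C and normalised to pre-quench Cy3 and control constructs.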

[2] = melting temperature; fluorescence melt of hairpins on a sequencing array, two-state fit, raised by 9.35 °C to match UV melts; conditions: sodium 0.088 M
In short: as §1

Row | Sequence | folding enthalpy [1] | Tm [2]
1 | GACAATGAAAATTGTC ((((((....)))))) | -31.3 kcal/mol | 51.6 °C
2 | GACACAACGAAAGTTGTC (((..(((....)))))) | -9.73 kcal/mol | 38.7 °C
3 | GACACACCGAAAGGTGTC (((..(((....)))))) | -8 kcal/mol | 37.3 °C
4 | GACACAGCGAAAGCTGTC (((..(((....)))))) | -8.05 kcal/mol | 32.3 °C
5 | GACACAGGAAACTGTACC (..((((....))))..) | -11.1 kcal/mol | 25.1 °C
6 | GACACAGGAAACTGTGTC (((((((....))))))) | -47.9 kcal/mol | 62.5 °C
7 | GACACCGAAAGGTAAGTC ((((((....)))..))) | -20.2 kcal/mol | 38.5 °C
8 | GACACCGAAAGGTGCGTC ((((((....)))..))) | -10.2 kcal/mol | 45.7 °C
9 | GACACGGGAAACCATGTC ((((.((....)).)))) | -32.9 kcal/mol | 39.9 °C
10 | GACACGGGAAACCGTGCC (.(((((....))))).) | -13.8 kcal/mol | 48.4 °C
11 | GACACTGGAAACAGTACC (..((((....))))..) | -13 kcal/mol | 24.2 °C
12 | GACACTGGAAACAGTATC ((.((((....)))).)) | -17.6 kcal/mol | 30.4 °C
13 | GACAGAACGAAAGTTGTC (((..(((....)))))) | -28.2 kcal/mol | 36.8 °C
14 | GACAGACGAAAGTCAGTC (((.(((....))).))) | -28.2 kcal/mol | 51.7 °C
15 | GACAGAGGAAACCCTGTC (((((.(....).))))) | -32.9 kcal/mol | 42.5 °C
16 | GACAGCGAAAGCTACGTC ((((((....)))..))) | -13.8 kcal/mol | 39.8 °C
17 | GACAGCGAAAGCTTGGTC ((((((....)))..))) | -17.9 kcal/mol | 40 °C
18 | GACAGCGGAAACGCTATC ((.((((....)))).)) | -14 kcal/mol | 36.7 °C
19 | GACAGGAAACTGTC (((((....))))) | -31.3 kcal/mol | 51.6 °C
20 | GACAGGGGAAACCCCATC ((..(((....)))..)) | -13.2 kcal/mol | 27.1 °C
21 | GACAGGGGAAACTCTGTC (((((.(....).))))) | -35 kcal/mol | 48.1 °C
22 | GACAGTACGAAAGTAGTC (((..(((....)))))) | -16.2 kcal/mol | 31.1 °C
23 | GACAGTGGAAACACTATC ((.((((....)))).)) | -15.9 kcal/mol | 29.5 °C

Row | Sequence | folding enthalpy [1] | Tm [2]
24 | GACATAGGAAACCATGTC (((((.(....).))))) | -29.1 kcal/mol | 37.5 °C
25 | GACATCCCGAAAGGGGTC (((..(((....)))))) | -11.1 kcal/mol | 34.4 °C
26 | GACATCCGAAAGGAGGTC (((.(((....))).))) | -40 kcal/mol | 57.9 °C
27 | GACATGAAAATGTC (((((....))))) | -24 kcal/mol | 50.4 °C
28 | GACATGACGAAAGTCGTC (((..(((....)))))) | -10.3 kcal/mol | 41.6 °C
29 | GACATGCCGAAAGGCGTC (((..(((....)))))) | -11.1 kcal/mol | 41.2 °C
30 | GACATGGCGAAAGCCGTC (((..(((....)))))) | -10.1 kcal/mol | 50.7 °C
31 | GACATGGGAAACCATGCC (.(((((....))))).) | -15.1 kcal/mol | 42.8 °C
32 | GACATGGGAAACCATGTC (((((((....))))))) | -42.8 kcal/mol | 61.3 °C
33 | GACATGGGAAACTGTGTC ((((..(....)..)))) | -28.2 kcal/mol | 37.2 °C
34 | GACATTGCGAAAGCAGTC (((..(((....)))))) | -10 kcal/mol | 32.4 °C
35 | GACATTGGAAACGATGTC (((((.(....).))))) | -36.1 kcal/mol | 46.7 °C
36 | GACCAACGAAAGTTGTC (((.(((....)))))) | -14.5 kcal/mol | 40.8 °C
37 | GACCAAGGAAACTCGGTC ((((.((....)).)))) | -29.3 kcal/mol | 37.8 °C
38 | GACCACCGAAAGGTCGTC (((.(((....))).))) | -29.5 kcal/mol | 45.1 °C
39 | GACCACCGAAAGGTTGTC (((.(((....))).))) | -32.2 kcal/mol | 48.2 °C
40 | GACCACGAAAGTGAGTC ((((((....))).))) | -30.5 kcal/mol | 52.2 °C
41 | GACCACGAAAGTGATGTC ((((((....)))..))) | -17.6 kcal/mol | 38.3 °C
42 | GACCACGAAAGTGCCGTC ((((((....)))..))) | -12 kcal/mol | 33.6 °C
43 | GACCACGAAAGTGCGTC ((((((....))).))) | -22.8 kcal/mol | 53.7 °C
44 | GACCACGAAAGTGGGTC ((((((....))).))) | -13.7 kcal/mol | 60.1 °C
45 | GACCACGAAAGTGTCGTC ((((((....)))..))) | -18.7 kcal/mol | 44.8 °C
46 | GACCACGGAAACGTGACC (..((((....))))..) | -8.43 kcal/mol | 29.2 °C

Row | Sequence | folding enthalpy [1] | Tm [2]
47 | GACCAGCGAAAGCTGTC (((.(((....)))))) | -11.3 kcal/mol | 45 °C
48 | GACCAGGCGAAAGCCGTC (((..(((....)))))) | -7.64 kcal/mol | 36.2 °C
49 | GACCAGGGAAACCTAGTC (((.(((....))).))) | -16.9 kcal/mol | 32.7 °C
50 | GACCATGGAAACATGGTC (((((((....))))))) | -43.1 kcal/mol | 65.1 °C
51 | GACCCACGAAAGTGCGTC (((.(((....))).))) | -26.1 kcal/mol | 46.7 °C
52 | GACCCACGAAAGTGGTC (((.(((....)))))) | -13.3 kcal/mol | 51.5 °C
53 | GACCCCCGAAAGGGTGTC (((.(((....))).))) | -25 kcal/mol | 51.8 °C
54 | GACCCCGAAAGGGAAGTC ((((((....)))..))) | -16.1 kcal/mol | 42.1 °C
55 | GACCCCGAAAGGGGCGTC ((((((....)))..))) | -11.7 kcal/mol | 61.4 °C
56 | GACCCCGAAAGGGGTGTC ((((((....)))..))) | -9.59 kcal/mol | 60.6 °C
57 | GACCCCGGAAACGGGGCC (.(((((....))))).) | -12.9 kcal/mol | 53.6 °C
58 | GACCCGACGAAAGTCGTC (((..(((....)))))) | -6.62 kcal/mol | 25.9 °C
59 | GACCCGCGAAAGCGGTC (((.(((....)))))) | -10 kcal/mol | 52.1 °C
60 | GACCCTGGAAACAAGGTC ((((.((....)).)))) | -27.1 kcal/mol | 35.3 °C
61 | GACCCTGGAAACAGGGCC (.(((((....))))).) | -17.2 kcal/mol | 47.2 °C
62 | GACCGCCGAAAGGCAGTC (((.(((....))).))) | -20.9 kcal/mol | 54.3 °C
63 | GACCGCGAAAGCGAGGTC ((((((....)))..))) | -19.2 kcal/mol | 56.6 °C
64 | GACCGCGAAAGCGCCGTC ((((((....)))..))) | -14.1 kcal/mol | 36.6 °C
65 | GACCGCGAAAGCGTAGTC ((((((....)))..))) | -14.6 kcal/mol | 46.5 °C
66 | GACCGCGAAAGCGTGGTC ((((((....)))..))) | -18.6 kcal/mol | 50.9 °C
67 | GACCGCGGAAACACGGCC (.(((.(....).))).) | -22.2 kcal/mol | 37 °C
68 | GACCGCGGAAACGCGACC (..((((....))))..) | -7.67 kcal/mol | 28.9 °C
